Reference: ChEMBL document CHEMBL3046507, “Synthesis and herbicidal activities of novel 3-N-substituted amino-6-methyl-4-(3-trifluoromethylphenyl)pyridazine derivatives” (2008)

What was measured:
Amaranthus retroflexus [1] = experiment: Herbicidal activity against Amaranthus retroflexus assessed as inhibition of fresh plant weight at 750 g/ha using preemergence protocol measured after 24 days under green house conditions; conditions: pre-emergence
Amaranthus retroflexus [2] = experiment: Herbicidal activity against Amaranthus retroflexus assessed as inhibition of fresh plant weight at 300 g/ha using postemergence protocol measured after 24 days under green house conditions; conditions: post-emergence
Amaranthus retroflexus [3] = experiment: Herbicidal activity against Amaranthus retroflexus assessed as inhibition of fresh plant weight at 600 g/ha using postemergence protocol measured after 24 days under green house conditions; conditions: post-emergence
[4] = system: Brassica rapa subsp. oleifera; experiment: Herbicidal activity against Brassica rapa subsp. oleifera assessed as inhibition of fresh plant weight at 750 g/ha using postemergence protocol measured after 24 days under green house conditions; conditions: post-emergence
[5] = system: Brassica rapa subsp. oleifera; experiment: Herbicidal activity against Brassica rapa subsp. oleifera assessed as inhibition of fresh plant weight at 600 g/ha using postemergence protocol measured after 24 days under green house conditions; conditions: post-emergence
Spirodela polyrhiza [6] = experiment: Inhibition of chlorophyll in Spirodela polyrhiza fronds at 10 ug/mL using light intensity of 45 uE/m2/s measured after 7 days; assay type: functional; conditions: 168 h
Method in brief: (§1)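 Giant duckweed assay. Compound in DMF dropped onto filter paper, solvent evaporated 15 min, paper placed in flask with 15 mL fresh medium and shaken >10 min. 10 fronds inoculated per flask and grown 7 days at 23-26 °C, 16 h light/8 h dark, ca. 45 µE m^-2 s^-1. DMF plus medium served as control. Chl extracted in 96% ethanol overnight at 4 °C; OD read at 665 and 649 nm; content expressed as percent of control.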

[7] = system: Brassica rapa subsp. oleifera; experiment: Herbicidal activity against Brassica rapa subsp. oleifera assessed as inhibition of fresh plant weight at 75 g/ha using postemergence protocol measured after 24 days under green house conditions; conditions: post-emergence
[8] = system: Brassica rapa subsp. oleifera; experiment: Herbicidal activity against Brassica rapa subsp. oleifera assessed as inhibition of fresh plant weight at 750 g/ha using preemergence protocol measured after 24 days under green house conditions; conditions: pre-emergence
Digitaria [9] = experiment: Herbicidal activity against Digitaria adscendens assessed as inhibition of fresh plant weight at 750 g/ha using postemergence protocol measured after 24 days under green house conditions; conditions: in Digitaria adscendens, post-emergence
Amaranthus retroflexus [10] = experiment: Herbicidal activity against Amaranthus retroflexus assessed as inhibition of fresh plant weight at 75 g/ha using postemergence protocol measured after 24 days under green house conditions; conditions: post-emergence
Echinochloa crus-galli [11] = experiment: Herbicidal activity against Echinochloa crus-galli (barnyard grass) assessed as inhibition of fresh plant weight at 750 g/ha using postemergence protocol measured after 24 days under green house conditions; conditions: post-emergence
Digitaria [12] = experiment: Herbicidal activity against Digitaria adscendens assessed as inhibition of fresh plant weight at 750 g/ha using preemergence protocol measured after 24 days under green house conditions; conditions: in Digitaria adscendens, pre-emergence
Amaranthus retroflexus [13] = experiment: Herbicidal activity against Amaranthus retroflexus assessed as inhibition of fresh plant weight at 150 g/ha using postemergence protocol measured after 24 days under green house conditions; conditions: post-emergence
Amaranthus retroflexus [14] = experiment: Herbicidal activity against Amaranthus retroflexus assessed as inhibition of fresh plant weight at 750 g/ha using postemergence protocol measured after 24 days under green house conditions; conditions: post-emergence
Spirodela polyrhiza [15] = experiment: Inhibition of chlorophyll in Spirodela polyrhiza fronds at 1 ug/mL using light intensity of 45 uE/m2/s measured after 7 days; assay type: functional; conditions: 168 h
Method in brief: as §1

[16] = system: Brassica rapa subsp. oleifera; experiment: Herbicidal activity against Brassica rapa subsp. oleifera assessed as inhibition of fresh plant weight at 150 g/ha using postemergence protocol measured after 24 days under green house conditions; conditions: post-emergence
[17] = system: Brassica rapa subsp. oleifera; experiment: Herbicidal activity against Brassica rapa subsp. oleifera assessed as inhibition of fresh plant weight at 300 g/ha using postemergence protocol measured after 24 days under green house conditions; conditions: post-emergence
Echinochloa crus-galli [18] = experiment: Herbicidal activity against Echinochloa crus-galli (barnyard grass) assessed as inhibition of fresh plant weight at 750 g/ha using preemergence protocol measured after 24 days under green house conditions; conditions: pre-emergence

Structure (SMILES) | inhibition at 750 g/ha (Amaranthus retroflexus [1]) [%] | inhibition at 300 g/ha (Amaranthus retroflexus [2]) [%] | inhibition at 600 g/ha (Amaranthus retroflexus [3]) [%] | inhibition at 750 g/ha [4] [%] | inhibition at 600 g/ha [5] [%] | inhibition at 10 µg/mL (Spirodela polyrhiza [6]) [%] | inhibition at 75 g/ha [7] [%] | inhibition at 750 g/ha [8] [%] | inhibition at 750 g/ha (Digitaria [9]) [%] | inhibition at 75 g/ha (Amaranthus retroflexus [10]) [%] | inhibition at 750 g/ha (Echinochloa crus-galli [11]) [%] | inhibition at 750 g/ha (Digitaria [12]) [%] | inhibition at 150 g/ha (Amaranthus retroflexus [13]) [%] | inhibition at 750 g/ha (Amaranthus retroflexus [14]) [%] | inhibition at 1 µg/mL (Spirodela polyrhiza [15]) [%] | inhibition at 150 g/ha [16] [%] | inhibition at 300 g/ha [17] [%] | inhibition at 750 g/ha (Echinochloa crus-galli [18]) [%]
Cc1cc(-c2cccc(C(F)(F)F)c2)c(Nc2ccccc2)nn1 | 33 | 43 | 61 | 99 | 92 | 100 | 66 | 48 | 0 | 18 | 15 | 43 | 41 | 60 | 100 | 74 | 84 | 43
Cc1cccc(Nc2nnc(C)cc2-c2cccc(C(F)(F)F)c2)c1 | 81 | 25 | 52 | 79 | 42 | 100 |  | 18 | 6 |  | 29 | 7 | 23 | 64 | 100 | 0 | 30 | 8
Cc1ccc(Nc2nnc(C)cc2-c2cccc(C(F)(F)F)c2)cc1 | 90 | 28 | 59 | 99 | 59 | 96 |  | 82 | 18 |  | 2 | 17 | 17 | 85 | 95 | 39 | 54 | 0
Cc1cc(-c2cccc(C(F)(F)F)c2)c(Nc2ccccc2F)nn1 | 0 | 58 | 75 | 100 | 96 | 100 | 60 | 18 | 40 | 39 | 21 | 15 | 48 | 100 | 100 | 67 | 88 | 0
Cc1cc(-c2cccc(C(F)(F)F)c2)c(Nc2ccc(F)cc2)nn1 | 19 | 55 | 64 | 88 | 93 | 100 | 55 | 8 | 0 | 32 | 23 | 0 | 43 | 85 | 100 | 58 | 83 | 2
Cc1cc(-c2cccc(C(F)(F)F)c2)c(Nc2ccc(Cl)cc2)nn1 | 0 | 60 | 66 | 100 | 90 | 100 | 52 | 18 | 0 | 42 | 0 | 0 | 45 | 100 | 87 | 87 | 89 | 0
Cc1cc(-c2cccc(C(F)(F)F)c2)c(Nc2cccc(C(F)(F)F)c2)nn1 | 0 | 42 | 54 | 96 | 88 | 100 | 48 | 0 | 0 | 32 | 8 | 0 | 37 | 95 | 100 | 72 | 79 | 0
Cc1cc(-c2cccc(C(F)(F)F)c2)c(NCc2ccccc2)nn1 | 4 |  |  | 30 |  | 86 |  | 0 | 23 |  | 8 | 7 |  | 27 | 83 |  |  | 0
Cc1ccc(CNc2nnc(C)cc2-c2cccc(C(F)(F)F)c2)cc1 | 31 |  |  | 20 |  | 74 |  | 16 | 54 |  | 0 | 64 |  | 2 | 34 |  |  | 78
COc1ccc(CNc2nnc(C)cc2-c2cccc(C(F)(F)F)c2)cc1 | 2 |  |  | 14 |  | 84 |  | 0 | 8 |  | 0 | 0 |  | 18 | 51 |  |  | 22
